CRFR2-BP antag: antagonists of CRF-BP/CRF-R2 complex, primary screen, cell-based, HEK293, calcium dye fluorescence, uHTS | inhibition, % at 11.8 µM | CRF-induced calcium fluorescence | 350,000 tested, 0.59% active;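 active = inhibition of the ligand-induced calcium signal above about 50% at the single tested concentration, limit read from the data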
NRP1-CendR mod: modulators of CendR peptide binding to NRP-1, primary screen, biochemical, fluorescence polarization, uHTS; AID 602438, 2012; FAM-RPARPAR peptide binding to NRP-1; inhibition, % at 25 µM; 360,000 tested, 0.85% active; Neuropilin-1 (Homo sapiens), O14786;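 active = inhibition or corrected inhibition above about 18%, plus a signal ratio from 0.5 to 1.5, limit read from the data, passing the limit was not always enough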
Target sequence (O14786 whole entry, looked up): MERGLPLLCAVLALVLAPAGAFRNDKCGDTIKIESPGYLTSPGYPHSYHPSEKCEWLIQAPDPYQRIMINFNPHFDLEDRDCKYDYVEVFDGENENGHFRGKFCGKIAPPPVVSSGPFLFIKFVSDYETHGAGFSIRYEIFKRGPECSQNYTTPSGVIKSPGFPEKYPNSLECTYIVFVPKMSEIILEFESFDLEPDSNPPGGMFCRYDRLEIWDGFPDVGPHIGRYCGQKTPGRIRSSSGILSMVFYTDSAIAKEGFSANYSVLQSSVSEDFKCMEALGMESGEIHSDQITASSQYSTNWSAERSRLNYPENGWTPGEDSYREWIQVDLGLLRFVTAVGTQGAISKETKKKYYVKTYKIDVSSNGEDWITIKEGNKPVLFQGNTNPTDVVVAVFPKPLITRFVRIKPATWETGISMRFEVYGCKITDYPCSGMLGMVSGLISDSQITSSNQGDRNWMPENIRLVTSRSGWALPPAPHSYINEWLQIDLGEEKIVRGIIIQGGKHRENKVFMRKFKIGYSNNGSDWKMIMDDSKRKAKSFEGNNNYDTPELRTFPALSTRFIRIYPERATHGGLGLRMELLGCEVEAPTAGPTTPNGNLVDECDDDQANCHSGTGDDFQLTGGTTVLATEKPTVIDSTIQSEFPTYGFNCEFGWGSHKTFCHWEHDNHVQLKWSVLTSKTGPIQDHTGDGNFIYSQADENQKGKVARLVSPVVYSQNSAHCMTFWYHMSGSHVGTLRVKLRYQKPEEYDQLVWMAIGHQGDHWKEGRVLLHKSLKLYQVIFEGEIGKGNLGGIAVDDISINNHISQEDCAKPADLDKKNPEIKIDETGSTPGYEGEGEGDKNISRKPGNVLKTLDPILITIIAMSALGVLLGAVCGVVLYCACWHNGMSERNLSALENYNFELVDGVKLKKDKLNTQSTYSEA
Tn6 DDE FP: inhibitors of Tn6 peptide binding to fibrin DD(E), primary screen, biochemical, fluorescence polarization, human fibrin, Tn6 probe; Fibrinogen beta chain (Homo sapiens), P02675; Fibrin DD(E) TRITC-Tn6 fluorescence polarization displacement; inhibition, % at 8.3 µM; 370,000 tested, 0.21% active; AID 720509, 2013;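 active = inhibition above a per-campaign cutoff: mean of compounds within control limits plus 3 SD, cut at about 15% in these data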;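 note: 0% = median of all compound wells on the plate and 100% = blocking peptide control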
CRFBP-R2 agonist: agonists of CRF-BP/CRF-R2 complex, primary screen, cell-based, HEK293, calcium dye fluorescence, uHTS. calcium dye fluorescence (FLIPR); percent of saturating CRF peptide response. activation, % at 13.2 µM. 350,000 tested, 0.46% active. AID 588473, 2011;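 active = activation of at least 50%, plus an integration ratio under a set limit after plate pattern correction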;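 note: plate controls were neutral control wells without compound for no effect and CRF at EC100 for full effect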
KLK7 zymogen act: proKLK7 zymogen activators, primary screen, biochemical, fluorescence intensity. 370,000 tested, 0.9% active. purified proKLK7, EDANS-DABCYL substrate fluorescence; 100% is mature enzyme control, 0% vehicle. Kallikrein-7 (Homo sapiens), P49862. AID 652039, 2013. activation, % at 7 µM;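 active = activation above the mean of all tested compounds plus 3 SD, computed per campaign excluding outliers beyond control limits, cut at about 13% in these data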
DDE Tn7 FP inh: inhibitors of Tn7 peptide binding to fibrin DD(E), primary screen, biochemical, fluorescence polarization, human fibrin, Tn7 probe. Fibrinogen beta chain (Homo sapiens), P02675. FP displacement of FITC-Tn7 peptide from fibrin DD(E); 0% = median of compound wells per plate. inhibition, % at 8.3 µM. 370,000 tested, 0.13% active;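 active = inhibition above the mean of compounds falling within the control limits plus 3 SD of them, cut at about 14% in these data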;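 note: 0% = plate median of compound wells and 100% = 10 µM Aha-Tn7 peptide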
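Assay system: human fibrin DD(E) protein / Input: 2 µM fibrin DD(E) / Benchmarks: high control of 10 µM Aha-Tn7 peptide / Measured by: fluorescence polarization of the labelled Tn7 tracer / Medium: Tris buffer with calcium and detergent, pH 7.8 / Timing: 10 min compound pre-incubation, 3 h probe incubation at room temperature / Repeats: one replicate per compound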
Starred values were filed as active, the others as inactive; x = not tested or not shown. Hits are enriched below; roughly 2.9% of the tested compounds scored in any of these assays.

SMILES | CRFR2-BP antag | NRP1-CendR mod | Tn6 DDE FP | CRFBP-R2 agonist | KLK7 zymogen act | DDE Tn7 FP inh
O=C(Nc1ccccc1)Nc1cc(Cl)cc(Cl)c1 | 39 | 3 | -24 | 18 | 0 | 2
O=C(Nc1ccc(Cl)cc1)c1cccs1 | -2 | -2 | 2 | -1 | 1 | 6
O=C(c1ccc(C#Cc2ccccc2)o1)N1CCN(c2ccccn2)CC1 | 5 | 40* | 2 | 0 | 0 | -4
Cc1ccc(/C=C(\NC(=O)c2ccc(C)cc2)C(=O)NCCCn2ccnc2)cc1 | 5 | -9 | -4 | 5 | -1 | -9
O=C(Nc1ccc2c(c1)OCO2)OC1CCC12CCCCC2 (stereo not drawn) | x | x | 6 | x | 0 | 5
CCN(CC)CCN(C(=O)CN1C(=O)c2ccccc2C1=O)c1nc2cc3c(cc2s1)OCO3 | 76* | 5 | -1 | 1 | 0 | 0
C=CCN1C(C(=O)OC)CN(Cc2cn(Cc3ccc(F)cc3)nn2)CCS1(=O)=O (stereo not drawn) | x | x | -5 | x | 0 | -2
COc1cc(O)c(C(CC(=O)N2CCC(C)CC2)c2ccc3c(c2)OCO3)c(OC)c1 (stereo not drawn) | x | x | 4 | x | x | -1
O=C1NC(=S)S/C1=C/c1ccc(N2CCOCC2)o1 | -56 | 121 | x | 52* | x | x
CCN(CC)c1ccc2cc(-c3nc(-c4ccc(OC)cc4)cs3)c(=O)oc2c1 | -404 | x | 0 | 338* | 0 | -1
C[C@H](NC(=O)c1[nH]cnc1C(=O)Nc1cccc(Cl)c1)c1ccccc1 | 3 | 2 | -4 | 1 | -2 | -3
CCOC(=O)C1CCN(Cc2ccc3ccccc3c2)CC1 | 3 | 31* | -10 | 1 | -1 | 0
CCCN1C(=O)/C(=C\C=C2/Sc3ccccc3N2CCO)SC1=S | -3 | -46 | 4 | 19 | 0 | 2
CCOC(=O)C1CCCN(Cc2ccc(OC)c(OCc3ccccc3)c2)C1 (stereo not drawn) | 5 | 23* | 3 | 0 | 0 | 7
N#Cc1c(-c2ccccc2)cc(-c2ccccc2)nc1SCC(=O)NCC(=O)O | -13 | -3 | 6 | 72* | -1 | 6
CCOc1ccccc1N(CC(=O)N1CCC(C(N)=O)CC1)S(=O)(=O)c1ccc(SC)cc1 | 75* | 6 | -4 | -1 | 1 | 2
Cc1cc(Br)ccc1NC(=O)CNC(=O)Cn1ncc(Cl)c(Cl)c1=O | 87* | -12 | 1 | -1 | 0 | 0
Cc1nn(-c2ccccc2)c(N2CCCC2)c1/C=N/Nc1ccc(S(N)(=O)=O)cc1[N+](=O)[O-] | 60* | 12 | -3 | 0 | 0 | 4
COc1ccc(C(=O)Nc2ccc3c(c2)OCCO3)cc1S(=O)(=O)N1CCOCC1 | 8 | 3 | 1 | -1 | 0 | -3
O=C(O)C(=O)/C(=C\c1ccccc1)c1ccc2ccccc2n1 | -8 | -1 | -2 | 18 | -9 | -11
CCOC(=O)C1=NN(c2ccc(OC)cc2)C2C(=O)N(c3ccccc3OC)C(=O)C12 (stereo not drawn) | 6 | -12 | 10 | 2 | -2 | 6
Nn1c(SCC(=O)Nc2cccc3ccccc23)nnc1-c1cc(-c2ccccc2)n[nH]1 | x | x | -2 | x | 1 | 6
COC(=O)[C@H]1CN(C(=O)c2ccccc2)C(=O)N1 | 35 | 25* | 2 | -2 | 0 | 2
CCCCC(CC)CN=C(N)NC(N)=NCCCCCCN=C(N)NC(N)=NCC(CC)CCCC (stereo not drawn) | -71 | -8 | x | 112* | x | x
CCOC(=O)c1c(NC(=S)Nc2ccccc2)sc2c1CCN(CC)C2 | -26 | -132 | -5 | 9 | 75* | -7
SMILES | CRFR2-BP antag | NRP1-CendR mod | Tn6 DDE FP | CRFBP-R2 agonist | KLK7 zymogen act | DDE Tn7 FP inh
Cc1cc(NS(=O)(=O)c2c(C(=O)N3CCOCC3)c(C)n(C)c2C)ccc1Br | 92* | 8 | 3 | -1 | 2 | -4
O=C(c1ccccc1Cl)N1CCC(Oc2cccnc2)CC1 | x | x | 1 | x | 0 | 2
O=C(CN1C(=O)C2CCCCN2C(=O)c2ccccc21)N1CCCC1 (stereo not drawn) | x | x | 1 | x | 0 | -2
O=C(NC1CC1c1ccccc1)N1CCC(c2nc3ccc(Cl)cc3[nH]2)CC1 (stereo not drawn) | x | x | -9 | x | 0 | 0
Cc1ccc(C)c(C(=O)Cn2ncc(Cl)c(Cl)c2=O)c1 | 8 | 20* | 3 | -3 | 1 | 2
COC(=O)C1=C(CS(=O)(=O)c2cc(OC)ccc2OC)NC(=O)NC1c1ccc(O)c(OC)c1 (stereo not drawn) | -1 | 20* | 8 | 1 | 0 | -1
O=C(NN1C(=O)c2ccccc2NC1c1cccnc1)c1ccccc1 (stereo not drawn) | 3 | 5 | 1 | -2 | 2 | -8
Cn1c(SCc2ccccn2)nnc1-c1cnccn1 | -20 | 17 | 4 | 2 | -1 | -8
COc1cc(OC)c(OC)cc1CN1CCN(Cc2ccc(SC)cc2)CC1 | -10 | 10 | -3 | 0 | 0 | 1
CC(=O)NNC(=S)NC(=O)c1ccc(C)cc1 | -11 | 3 | -10 | 4 | 0 | -4
COc1ccc(C(C)=NNc2ccc([N+](=O)[O-])cc2S(=O)(=O)Nc2ccccc2C(=O)O)c(OC)c1 | 66* | -58 | 8 | -2 | 0 | 7
FC(F)(F)c1ccccc1Cc1c(-c2ccco2)nc2c3ccccc3ccn12 | x | x | 6 | x | -1 | 6
CCCCn1nnnc1C(c1cc2ccccc2o1)N1CCN(c2c(C)cccc2C)CC1 (stereo not drawn) | x | 26* | 8 | x | 1 | 5
O=C1CCN(Cc2ccccc2)S(=O)(=O)c2ccccc21 | -4 | 24* | 4 | -2 | 0 | 4
O=C(CSc1nc2ccccc2n1CC(=O)N1CCOCC1)N1CCCC1 | 27 | 8 | 6 | 0 | 0 | -3
Cc1cc(N2CCN(S(C)(=O)=O)C[C@@H]2C)ccc1N1CCN(Cc2ccccc2)[C@@H](C)C1 | x | x | -2 | x | 1 | 1
Cc1ccc(CNC(=O)CN(c2ccc(C)cc2)S(=O)(=O)c2c(C)nn(C)c2C)cc1 | 83* | 0 | 5 | -1 | 0 | 5
COc1ccc(CC(=O)OCc2cc3ccccc3[nH]c2=O)cc1 | 12 | 25* | 5 | -2 | -1 | -2
COc1ccccc1CN1CCCC(C(=O)N(C)Cc2ccccc2)C1 (stereo not drawn) | 55* | -12 | 7 | 3 | 0 | 3
CCn1c(COc2ccccc2C)nc2ccccc21 | 23 | -1 | -8 | 73* | 0 | -4
O=C(Nc1cccc(C(F)(F)F)c1)OCCN1CCN(Cc2ccccc2)CCC1=O | -15 | 23* | 3 | 2 | 1 | 4

High-throughput results (PubChem BioAssay)
